Screening data (PubChem)
The list is not random: actives were taken first. Their share in the collection is about 4.6%.
TAAR1 antagonist – human TAAR1 antagonism | Q96RJ0 | CHO RD-HGA16 TAAR1, Fluo-8 calcium fluorescence, antagonist | inhibition, % at 3 µM | hit rate 1.5% among 360,000;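 active = inhibition above a per-plate cutoff, the mean inhibition of test compounds on that plate plus 3 SD, cut at about 49% in these data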;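 note: 0% = DMSO plus EC80 beta-PEA response and 100% = DMSO alone without agonist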
Target sequence (Q96RJ0 whole entry, looked up): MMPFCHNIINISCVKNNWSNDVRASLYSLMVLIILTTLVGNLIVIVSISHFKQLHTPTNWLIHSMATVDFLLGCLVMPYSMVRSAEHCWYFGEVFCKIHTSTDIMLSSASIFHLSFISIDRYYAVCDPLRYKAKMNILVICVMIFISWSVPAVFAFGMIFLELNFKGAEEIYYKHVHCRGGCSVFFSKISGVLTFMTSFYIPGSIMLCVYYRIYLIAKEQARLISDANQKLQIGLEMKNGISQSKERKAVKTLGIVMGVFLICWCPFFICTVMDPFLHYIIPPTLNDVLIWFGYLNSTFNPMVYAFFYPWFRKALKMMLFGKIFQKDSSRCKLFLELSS
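Test system: CHO RD-HGA16 cells bearing hTAAR1 | Reagent: β-PEA, EC80 | Compound dosing: 3 µM, single point | Schedule: Dye loading 75 min at 37 °C, then 30 min room temperature | Signal: Calcium fluorescence with Fluo-8 | Evaluation: Percent inhibition of PEA-evoked calcium signal, max/basal emission ratio | Control set: DMSO-only wells and EC80 β-PEA-stimulated wells | Repeats: Singlicate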
TAAR1 ag – human TAAR1 agonism; Q96RJ0; CHO RD-HGA16 TAAR1, Fluo-8 calcium fluorescence; vehicle wells 0%, saturating PEA agonist 100%; activation, % at 3 µM; hit rate 0.99% among 360,000;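 active = activation above the mean activation of all test compounds in the run plus 3 SD, cut at about 38% in these data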
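Test system: RD-HGA16 (CHO) cells co-expressing Gα16 and hTAAR1 / Benchmarks: DMSO vehicle as 0%, PEA at EC100 as 100% / Repeats: no replicates (n 1) / Measure: % activation from peak over basal fluorescence ratio, DMSO-to-PEA scaled / Timing: 17-24 h plating, Fluo-8 75 min 37 °C, 30 min RT / Technique: kinetic Fluo-8 calcium fluorescence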
OX1R antag-1 – human HCRTR1 antagonism | CHO/OX1R cells, Fluo-8 calcium fluorescence, orexin A | inhibition, % at 5 µM | hit rate 0.43% among 330,000;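 active = inhibition above its plate's threshold, mean inhibition of all tested compounds on the plate plus 3 SD, cut at about 37% in these data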;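 note: 0% = orexin A challenge wells and 100% = SB-334867-A antagonist wells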
GPR7 antagonist – blocks human GPR7 receptor signaling. hit rate 1.1% among 290,000. inhibition, % at 4.4 µM. AID 1861. GPR7-expressing cells, fluorescence antagonist assay; in the data active = inhibition above about 16%, passing the limit was not always enough;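 note: cells stimulated with the agonist NPW; 0% = agonist with vehicle and 100% = vehicle without agonist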
OX1R antag-2 – antagonists of human orexin 1 receptor (OX1R). O43613. OX1R-expressing cells, FRET antagonist read-out. inhibition, % at 6.6 µM. AID 485270. hit rate 1.8% among 330,000; in the data active = inhibition mostly above about 38%, no sharp cut-off; inactive = mostly below about 40%;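 note: 0% = agonist challenge alone and 100% = reference antagonist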
CHO parental Ca – counter-screen for OX1R antagonists: effect in parental CHO cells | AID 463079 | parental CHO-K1, ATP-induced calcium, Fluo-8 fluorescence | hit rate 0.63% among 330,000 | inhibition, % at 5.6 µM;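 active = inhibition above that plate's mean sample inhibition plus 3 SD, cut at about 26% in these data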;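 note: 0% = ATP-challenged DMSO wells and 100% = DMSO wells without ATP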
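Assay system: parental CHO cells; Read-out basis: percent inhibition of ATP-evoked calcium rise, normalized to controls; Benchmarks: ATP and no-ATP DMSO wells; Compound dosing: single nominal dose of 5.6 µM per compound; Signal: Fluo-8 calcium dye fluorescence; Also added: ATP as calcium-mobilizing challenge; Repeats: singlicate.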
An asterisk follows results filed as active; · = no result shown.

SMILES	TAAR1 antagonist	TAAR1 ag	OX1R antag-1	GPR7 antagonist	OX1R antag-2	CHO parental Ca
O=C1N=c2ccccc2=C1c1sc(Nc2cccc(O)c2)nc1O	42	4	1	19	54*	-9
O=C(COC(=O)c1ccccc1Nc1ccccc1)c1ccccc1	15	7	43*	2	20	6
CCOc1ccc(NC(=O)CSCc2cnn(-c3ccccc3)c2-n2cccc2)cc1	8	0	-37	1	76*	-12
CSC1=NC(=O)/C(=C\c2cccc3ccccc23)S1	-5	1	-4	-5	64	-3
O=S(=O)(Nc1nc2ccccc2nc1Cl)c1ccccc1C(F)(F)F	-10	6	-1	-9	16	1
O=C(O)c1ccccc1C=NN1CCCCCC1	-22	-1	·	·	·	·
CSc1nc(O)c(N=Nc2ccc(F)cc2F)c(=O)[nH]1	-8	0	-12	0	45*	-5
CC1CCN(CCC(=O)N/N=C/c2ccc([N+](=O)[O-])cc2)CC1	13	0	-26	-8	45*	-7
O=C(CCCCCNC(=O)c1ccccc1)N/N=C/c1ccc(O)cc1O	-10	2	-16	-7	29	-14
CCOC(=O)N1CCC(NC(=O)c2ccc3c(c2)sc2nc(-c4cccc(OC)c4)cn23)CC1	·	·	·	-10	·	·
Fc1ccc(-[n+]2nc(Nc3ccccc3)sc2-c2c3ccccc3cc3ccccc23)cc1	25	46*	-21	17	25	11
CCN(c1ccc(C)cc1C)S(=O)(=O)c1nnc(NC(=O)C(C)C)s1	6	1	·	-8	·	·
CCN(CC)S(=O)(=O)c1cccc(NC(=O)CSc2nc3ccccc3[nH]2)c1	19	9	44*	-9	53*	31*
O=C(c1ccco1)N1CCN(C/C=C/c2ccccc2)CC1	-10	5	-17	-10	13	-15
COc1cc(C(=O)NC(=S)NNC(=O)c2ccc3c(c2)OCO3)cc(OC)c1OC	-12	52*	-20	-7	17	-12
CCOc1ccc(N2CC(C(=O)NCCc3ccc(OC)c(OC)c3)CC2=O)cc1 (configuration not stated)	-7	5	·	-4	·	·
COc1ccccc1NC(=O)COC(=O)c1ccc(S(=O)(=O)N2CCCCCC2)cc1	-1	6	-5	·	4	3
CCCC#Cc1cnc2c(c1)C(=O)N([C@H](C)CO)C[C@H](C)[C@@H](CN(C)C(=O)CCN1CCCCC1)O2	0	0	·	·	·	·
Cc1nnc2n1N=CC=C(c1ccccc1)S2	5	8	-4	16	54*	-9
COc1ccccc1C#Cc1ccc2c(=O)c3ccccc3n(C)c2c1	19	10	-38	-3	29	-20
Cc1nnc(NC(=O)c2sc3ccccc3c2Cl)s1	-1	10	-27	12	36	-1
COc1ccc(C(C)NC(=S)NCc2ccc(F)cc2)cc1 (configuration not stated)	9	9	-3	1	-2	-7
Fc1ccc(C(c2nnnn2Cc2cccs2)N2CCN(C3CCCCC3)CC2)cc1 (configuration not stated)	-4	8	-27	20	16	-28
NC(N)=N/N=C/c1ccc(Cl)c(Cl)c1	-25	39*	-9	-15	15	-15
Nc1ncncc1-c1ccc([N+](=O)[O-])cc1	-15	1	0	19	63*	-2
SMILES	TAAR1 antagonist	TAAR1 ag	OX1R antag-1	GPR7 antagonist	OX1R antag-2	CHO parental Ca
CCc1cccc2c(-c3csc(=NC)n3C)c[nH]c12	20	5	-26	11	12	-8
c1coc(-c2nc3ccccc3nc2-c2ccco2)c1	-3	0	-3	-2	43*	-23
CC(NC(=S)NCCCN1CCOCC1)C1CC2CCC1C2 (configuration not stated)	-15	-1	·	10	·	·
NC(Cc1ccc(C(F)(F)F)cc1)c1csc(Nc2ccccn2)n1 (configuration not stated)	8	46*	·	·	·	·
CC(=O)c1c(O)cc(O)cc1CC(=O)O	-8	2	-7	-12	1	-11
Cc1ccsc1-c1nc(CSCC(=O)N2CCN(c3ccccc3)CC2)c(C)o1	18	-1	-16	11	38*	3
COc1ccccc1C(c1nnnn1CCc1ccccc1)N1CCN(c2ccccc2)CC1 (configuration not stated)	12	5	-14	23*	17	-6
CCOC(=O)/C=c1\s/c(=C(\C#N)C(=O)NC)n(-c2ccccc2)c1=O	16	-1	-11	-14	40	-4
CC(=O)[C@@]1(O)Cc2c(O)c3c(c(O)c2[C@H](O[C@H]2C[C@H](N)[C@H](O)[C@H](C)O2)C1)C(=O)c1ccccc1C3=O	44	66*	·	·	·	·
Cc1nc(SCC(=O)c2cccs2)c2oc3ccccc3c2n1	24	17	0	10	73*	-13
O=C(N/C=C/n1cnc2cc(C(F)(F)F)ccc21)c1ccccc1	1	-1	-51	-4	26	51*
CC(=O)Nc1ccc(OCC(O)Cn2c3ccccc3c3ccccc32)c(C)c1 (configuration not stated)	65*	36	23	6	16	9
COC(=O)Cn1c(=NC(=O)c2cccc(OC)c2)sc2cc(OC)ccc21	49*	6	-12	-9	7	1
CCCCn1nc(C(=O)Nc2ccc(-n3cnnn3)cc2)c2ccccc2c1=O	52*	24	-16	·	5	-14
CCCCn1nnnc1SCC(=O)Nc1cccc(C)n1	-6	11	-22	-7	15	-4
COc1ccc(CCNC(=O)c2ccc(OCc3c(C)noc3C)c(OC)c2)cc1	23	7	-26	·	11	-16
COc1ccc(-c2cnnc(N/N=C/c3ccc(O)c(O)c3)n2)cc1	12	1	-8	7	75*	0
CC(=O)c1cccc(NC(=O)CN(c2ccccc2F)S(C)(=O)=O)c1	11	11	-12	-2	8	-12
Cc1noc(C(=O)Nc2c(C)n(C)n(-c3ccccc3)c2=O)c1Cl	-14	0	-5	-6	1	-4
CC(=O)N1/C(=C/c2ccc(N(C)C)cc2)C(=O)c2ccccc21	17	11	·	28*	·	·
O=C(Nc1nccs1)c1ccc(-c2ccc(F)cc2)o1	-2	-1	-17	-9	48	-16
COc1ccc(S(=O)(=O)N(C)C)cc1NC(=O)C1CCN(c2ncnc3sc(C)c(C)c23)CC1	22	11	·	·	·	·
COc1ccccc1-c1noc(CCC(=O)Nc2cccc(C)c2)n1	5	17	-10	4	24	-31
